Source: ChEMBL document CHEMBL5032492, “Aminoalkoxycarbonyloxymethyl Ether Prodrugs with a pH-Triggered Release Mechanism: A Case Study Improving the Solubility, Bioavailability, and Efficacy of Antimalarial 4(1H)-Quinolones with Single Dose Cures” (J Med Chem, 2021)
Converted amounts (≈) assume the structure as drawn. The source made the active and inactive calls. The calls are words filed in the database; no cut-off is given here.

Key:
[1] = test system: Plasmodium falciparum; assay: (§1) Antimalarial activity against chloroquine and pyrimethamine resistant Plasmodium falciparum W2 infected in human erythrocytes assessed as reduction in parasite growth incubated for 48 hrs followed by addition of [3H]-hypoxanthine and measured after 24 hrs by Topcount liquid scintillation counting method; assay type: functional, organism-based; conditions: W2, Erythrocyte
[2] = test system: Plasmodium falciparum; assay: as §1, with “chloroquine, pyrimethamine, mefloquine” for “chloroquine”, “atovaquone-” for “pyrimethamine”, “TM90-C2B” for “W2”; assay type: functional, organism-based; conditions: Erythrocyte
[3] = Aqueous solubility of compound at pH 7.4; assay type: physicochemical; conditions: buffer
[4] = Aqueous solubility of compound at pH 2.4; conditions: buffer
[5] = Tmax in BALB/c mouse at 3 mg/kg, po; assay type: ADME, organism-based; conditions: in vivo
Summary of the method: (§2)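 Single oral dose in mice, formulated in 0.5% aqueous HEC; doses of 3, 10 or 50 mg/kg. The parent 4(1H)-quinolone was quantified in plasma over time after dosing, with a lower limit of quantification of 1 nM. PK parameters were derived from the plasma concentration profiles.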

[6] = AUC (0 to 24 hrs) in BALB/c mouse at 3 mg/kg, po; assay type: ADME, organism-based; parameters: time < 24 hr, route oral, dose 3 mg/kg; conditions: in vivo; summary of the method: as §2
[7] = Cmax in BALB/c mouse at 3 mg/kg, po; assay type: ADME, organism-based; parameters: route oral, dose 3 mg/kg; conditions: in vivo; summary of the method: as §2
[8] = Volume of distribution in BALB/c mouse at 3 mg/kg, po; assay type: ADME, organism-based; conditions: in vivo; summary of the method: as §2
[9] = AUC (0 to 24 hrs) in BALB/c mouse at 10 mg/kg, po; assay type: ADME, organism-based; parameters: time < 24 hr, route oral, dose 10 mg/kg; conditions: in vivo; summary of the method: as §2
[10] = Clearance in BALB/c mouse at 3 mg/kg, po; assay type: ADME, organism-based; conditions: in vivo; summary of the method: as §2
[11] = Clearance in BALB/c mouse at 10 mg/kg, po; assay type: ADME, organism-based; conditions: in vivo; summary of the method: as §2
[12] = Tmax in BALB/c mouse at 10 mg/kg, po; assay type: ADME, organism-based; conditions: in vivo; summary of the method: as §2
[13] = test system: Plasmodium berghei; assay: (§3) In vivo antimalarial activity against blood stage Plasmodium berghei transfected with GFP infected in BALB/c mouse assessed as supression of parasitemia at 10 mg/kg, po administered as single dose on 3 days post infection and measured on day 6 by Giemsa staining based flow cytometric analysis relative to control; assay type: functional
Summary of the method: (§4)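 Female BALB/c mice, 4–6 weeks old, five per dose group, were infected intraperitoneally with 2 × 10^6 P. berghei-GFP-infected red cells. Each received one oral dose on day 3 PI in 0.5% aqueous HEC; doses ranged 0.01–10 mg/kg. Parasitemia was measured from tail blood by flow cytometry and Giemsa smears. Percent suppression on day 6 PI was calculated versus untreated infected controls, with Welch-corrected unpaired t test.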

[14] = Apparent half life in BALB/c mouse at 10 mg/kg, po; assay type: ADME, organism-based; conditions: in vivo, read-out: t1/2(app) (converted); summary of the method: as §2
[15] = Cmax in BALB/c mouse at 10 mg/kg, po; assay type: ADME, organism-based; parameters: route oral, dose 10 mg/kg; conditions: in vivo; summary of the method: as §2
[16] = Apparent half life in BALB/c mouse at 3 mg/kg, po; assay type: ADME, organism-based; conditions: in vivo, read-out: t1/2(app) (converted); summary of the method: as §2
[17] = Volume of distribution in BALB/c mouse at 10 mg/kg, po; assay type: ADME, organism-based; conditions: in vivo; summary of the method: as §2
[18] = test system: Plasmodium berghei; assay: as §3, with “administered once daily starting from day” for “administered as single dose on”, “3 to 5” for “3 days”, “measured at” for “measured on”; assay type: functional
Summary of the method: (§5)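 Female BALB/c mice, 4–6 weeks old, five per group, were infected intraperitoneally with 2 × 10^6 P. berghei-GFP-infected red cells. Oral doses of 10 or 50 mg/kg in 0.5% aqueous HEC were given once daily on days 3–5 PI; prodrugs were suspended about 1 min before dosing. Parasitemia was measured by flow cytometry and Giemsa smears. Day-6 percent suppression was calculated versus untreated controls, with Welch-corrected t test.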

[19] = test system: Plasmodium berghei; assay: as §3, with “thrice daily started from” for “as single dose on”; assay type: functional; conditions: time 3 day
[20] = test system: Plasmodium berghei; assay: In vivo antimalarial activity against Plasmodium berghei at 20 mg/kg, po administered as single dose in presence of ferroquine; assay type: functional, organism-based
[21] = Solubility of the compound in 0.5% hydroxyethylcellulose
[22] = AUC (0 to 24 hrs) in BALB/c mouse at 50 mg/kg, po; assay type: ADME, organism-based; parameters: time < 24 hr, route oral, dose 50 mg/kg; conditions: in vivo; summary of the method: as §2
[23] = Toxicity in BALB/c mouse infected with blood stage Plasmodium berghei assessed as weight loss at up to at 50 mg/kg, po administered once daily starting from day 3 to 5 post infection and measured on day 6; assay type: organism-based; conditions: in vivo
Summary of the method: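 P. berghei-infected BALB/c mice were dosed orally once daily on days 3–5 PI in 0.5% aqueous HEC, at doses up to 50 mg/kg. Body weight of treated animals was monitored for loss.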

[24] = test system: Plasmodium berghei; assay: as §3, with “at 50” for “at 10”, “administered once daily starting from day” for “administered as single dose on”, “3 to 5” for “3 days”, “measured at” for “measured on”; assay type: functional; summary of the method: as §5
[25] = Clearance in BALB/c mouse at 50 mg/kg, po; assay type: ADME, organism-based; conditions: in vivo; summary of the method: as §2
[26] = test system: Plasmodium berghei; assay: as §3, with “0.01” for “10”; assay type: functional; conditions: time 3 day; summary of the method: as §4
[27] = test system: Plasmodium berghei; assay: as §3, with “0.3” for “10”; assay type: functional; conditions: time 3 day; summary of the method: as §4
[28] = test system: Plasmodium berghei; assay: as §3, with “1” for “10”; assay type: functional; conditions: time 3 day; summary of the method: as §4
[29] = test system: Plasmodium berghei; assay: as §3, with “0.03” for “10”; assay type: functional; conditions: time 3 day; summary of the method: as §4
[30] = test system: Plasmodium berghei; assay: as §3, with “3” for “10”; assay type: functional; conditions: time 3 day; summary of the method: as §4
[31] = test system: Plasmodium berghei; assay: as §3, with “1” for “10”, “13” for “6”; assay type: functional; conditions: time 10 day
Summary of the method: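 Female BALB/c mice, five per group, were infected with P. berghei-GFP-infected erythrocytes intraperitoneally. Each received a single oral dose of 1 mg/kg in 0.5% aqueous HEC on day 3 PI. Tail-blood parasitemia was followed by flow cytometry and Giemsa smears at 3-day intervals through day 30. Suppression on day 13 PI was calculated relative to untreated infected controls.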

[32] = test system: Plasmodium berghei; assay: as §3, with “0.1” for “10”; assay type: functional; conditions: time 3 day; summary of the method: as §4
[33] = Toxicity in BALB/c mouse infected with blood stage Plasmodium berghei assessed as death at 1 mg/kg, po administered as single dose starting from day 3 post infection and measured on day 13; assay type: organism-based; conditions: in vivo, 240 h, time 10 day
Summary of the method: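 Female BALB/c mice (4–6 weeks, about 18 g), five per group, infected intraperitoneally with P. berghei (GFP)-parasitized erythrocytes. Given one oral dose on day 3 PI in 0.5% aqueous HEC, freshly solubilized about 1 min before dosing. Tail-vein parasitemia read by flow cytometry and Giemsa smears every third day through day 30. Untreated animals served as controls.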

[34] = Cmax in BALB/c mouse at 50 mg/kg, po; assay type: ADME, organism-based; parameters: route oral, dose 50 mg/kg; conditions: in vivo; summary of the method: as §2
[35] = Apparent half life in BALB/c mouse at 50 mg/kg, po; assay type: ADME, organism-based; conditions: in vivo, read-out: t1/2(app) (converted); summary of the method: as §2
[36] = Volume of distribution in BALB/c mouse at 50 mg/kg, po; assay type: ADME, organism-based; conditions: in vivo; summary of the method: as §2
[37] = Tmax in BALB/c mouse at 50 mg/kg, po; assay type: ADME, organism-based; conditions: in vivo; summary of the method: as §2

SMILES: CN1CCCOC1=O
- EC50 [1]: > 8320 nM

SMILES: CCOC(=O)Oc1c(-c2ccccc2C)c(C)nc2cc(OC)c(Cl)cc12
- EC50 [2]: 126 nM
- solubility [3]: < 1 µM
- EC50 [1]: 170 nM

SMILES: CCCSc1ccc2nc(NC(=O)OC)[nH]c2c1 [ALBENDAZOLE]
- solubility [3]: 6.1 µM (≈ 1.62 µg/mL)
- solubility [4]: 100 µM (≈ 26.5 µg/mL)

SMILES: COc1cc2[nH]c(C)c(-c3ccc(Oc4ccc(OC(F)(F)F)cc4)cc3F)c(=O)c2cc1Cl
- Tmax [5]: 4 h
- AUC [6]: 228 µmol·min/L
- Cmax [7]: 310 nM
- Vd [8]: 19.6 L/kg
- AUC [9]: 580 µmol·min/L
- clearance [10]: 26.6 mL/min/kg
- clearance [11]: 34.9 mL/min/kg
- Tmax [12]: 8 h
- Activity ([13]; time 3 day): <1%
- Activity ([13]; time 3.0 day): inactive
- half-life [14]: 14.5 h
- Cmax [15]: 460 nM
- half-life [16]: 8.5 h
- Vd [17]: 44 L/kg

SMILES: CCN(CC)Cc1cc(Nc2ccnc3cc(Cl)ccc23)ccc1O [AMODIAQUINE]
- Activity [18]: >99%
- Activity [19]: >99%

SMILES: c1cc([C@H]2CC[C@]3(CC2)OOC2(O3)C3CC4CC(C3)CC2C4)ccc1OCCN1CCOCC1 (stereo partly drawn)
- Activity [20]: Active

SMILES: CCN(CC)C(=O)Oc1c(-c2ccccc2C)c(C)nc2cc(OC)c(Cl)cc12
- EC50 [2]: > 3550 nM
- solubility [3]: < 1 µM
- EC50 [1]: > 2290 nM

SMILES: CNCCCOC(=O)OCOc1c(-c2ccc(C(F)(F)F)cc2)c(C)nc2cc(OC)c(Cl)cc12.Cl
- solubility [21]: > 5500 µM
- Activity [18]: 82%
- AUC [22]: 11664 µmol·min/L
- solubility [4]: 600 µM
- Activity [23]: Non-Toxic
- Activity [24]: 96%
- clearance [25]: 7.8 mL/min/kg

SMILES: COc1cc2[nH]c(C)c(-c3ccccc3C)c(=O)c2cc1Cl
- EC50 [2]: 38 nM
- Activity [18]: 29%
- EC50 [1]: 21.9 nM
- solubility [4]: 6.9 µM (≈ 2.17 µg/mL)
- Activity [23]: Non-Toxic
- Activity [24]: 28%

SMILES: O=C1C(O)=C([C@H]2CC[C@H](c3ccc(Cl)cc3)CC2)C(=O)c2ccccc21 [ATOVAQUONE]
- EC50 [2]: 18200 nM

SMILES: CCC(=O)Oc1c(-c2ccccc2C)c(C)nc2cc(OC)c(Cl)cc12
- EC50 [2]: 63.1 nM
- EC50 [1]: 63.1 nM

SMILES: CNCCCOC(=O)OCOc1c(-c2ccc(Oc3ccc(OC(F)(F)F)cc3)cc2F)c(C)nc2cc(OC)c(Cl)cc12.Cl
- solubility [21]: > 5500 µM
- Activity [26]: <1%
- AUC [6]: 4818 µmol·min/L
- Activity [27]: 57%
- AUC [9]: 10269 µmol·min/L
- Activity [28]: 97%
- Activity [29]: <1%
- clearance [10]: 0.9 mL/min/kg
- Activity [30]: >99%
- Activity [31]: 90%
- clearance [11]: 1.4 mL/min/kg
- Activity ([13]; time 3 day): >99%
- Activity [32]: <1%
- Activity [33]: Non-Toxic

SMILES: NC(=O)N1c2ccccc2C=Cc2ccccc21 [CARBAMAZEPINE]
- solubility [3]: 95 µM (≈ 22.4 µg/mL)
- solubility [4]: 100 µM (≈ 23.6 µg/mL)

SMILES: CNCCOC(=O)OCOc1c(-c2ccc(C(F)(F)F)cc2)c(C)nc2cc(OC)c(Cl)cc12.Cl
- solubility [21]: > 5600 µM
- Cmax [34]: 12000 nM
- Activity [18]: 75%
- AUC [22]: 8031 µmol·min/L
- half-life [35]: 7.7 h
- Vd [36]: 7.8 L/kg
- Tmax [37]: 4 h
- Activity [24]: 96%
- clearance [25]: 11.6 mL/min/kg

SMILES: COc1cc2[nH]c(C)c(-c3ccc(C(F)(F)F)cc3)c(=O)c2cc1Cl
- Activity [18]: 11%
- AUC [22]: 222 µmol·min/L
- solubility [4]: < 1 µM
- Activity [23]: Non-Toxic
- Activity [24]: 10%
- clearance [25]: 610 mL/min/kg

SMILES: CNCCOC(=O)OCOc1c(-c2ccccc2C)c(C)nc2cc(OC)c(Cl)cc12.Cl
- solubility [21]: > 21000 µM
- EC50 [2]: 107 nM
- Activity [18]: 71%
- EC50 [1]: 219 nM
- solubility [4]: > 100 µM
- Activity [24]: 46%

SMILES: CNCCCOC(=O)OCOc1c(-c2ccccc2C)c(C)nc2cc(OC)c(Cl)cc12.Cl
- solubility [21]: > 20000 µM
- EC50 [2]: 170 nM
- Activity [18]: 52%
- EC50 [1]: 269 nM
- solubility [4]: > 100 µM
- Activity [23]: Non-Toxic
- Activity [24]: 72%

SMILES: COc1cc2nc(C)c(-c3ccccc3C)c(OC(=O)N3CCCC3)c2cc1Cl
- EC50 [2]: > 3550 nM
- EC50 [1]: > 2290 nM
